The source made the active and inactive calls.
Legend:
[1] = biological target: geranylgeranyltransferase type-I (Rattus norvegicus, UniProt P53610+Q04631); assay: Inhibition of recombinant rat GGtase-1 expressed in Escherichia coli using dansyl-GCVLL as substrate after 1.5 hrs by spectrofluorimetric analysis
[2] = biological target: T1, Geranylgeranyl transferase type-2 (Homo sapiens) (UniProt P53611+Q92696); assay: Inhibition of GGtase-2 in human cells assessed as minimum effective dose causing => 20% decrease in Rab6 level after 48 hrs by immunoblot analysis; type: cell-based
Outline: (§1)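 The lowest effective concentration in RPMI-8226 cells after 48 h requires both criteria below: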

[3] = biological target: T2, Geranylgeranyl pyrophosphate synthase (Homo sapiens, UniProt O95749); assay: Inhibition of GGDPS (unknown origin) using [14C] IPP and FPP as substrate preincubated for 10 mins followed by substrate addition and measured after 30 min by liquid scintillation counting method
T2 sequence (O95749 whole entry): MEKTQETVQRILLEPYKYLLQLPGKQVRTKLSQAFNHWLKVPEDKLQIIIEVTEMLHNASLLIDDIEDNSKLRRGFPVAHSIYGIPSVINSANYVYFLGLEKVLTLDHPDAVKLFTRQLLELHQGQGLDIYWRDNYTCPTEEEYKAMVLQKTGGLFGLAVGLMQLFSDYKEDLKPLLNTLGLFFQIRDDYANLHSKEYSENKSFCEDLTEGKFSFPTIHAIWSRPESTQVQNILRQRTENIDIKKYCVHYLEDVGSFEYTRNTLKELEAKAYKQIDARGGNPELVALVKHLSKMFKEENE

[4] = biological target: T3, Farnesyl pyrophosphate synthase (Homo sapiens, UniProt P14324); assay: Inhibition of FDPS (unknown origin) using [14C] IPP and GPP as substrate preincubated for 10 mins followed by substrate addition and measured after 30 min by liquid scintillation counting method
T3 sequence (P14324 whole entry): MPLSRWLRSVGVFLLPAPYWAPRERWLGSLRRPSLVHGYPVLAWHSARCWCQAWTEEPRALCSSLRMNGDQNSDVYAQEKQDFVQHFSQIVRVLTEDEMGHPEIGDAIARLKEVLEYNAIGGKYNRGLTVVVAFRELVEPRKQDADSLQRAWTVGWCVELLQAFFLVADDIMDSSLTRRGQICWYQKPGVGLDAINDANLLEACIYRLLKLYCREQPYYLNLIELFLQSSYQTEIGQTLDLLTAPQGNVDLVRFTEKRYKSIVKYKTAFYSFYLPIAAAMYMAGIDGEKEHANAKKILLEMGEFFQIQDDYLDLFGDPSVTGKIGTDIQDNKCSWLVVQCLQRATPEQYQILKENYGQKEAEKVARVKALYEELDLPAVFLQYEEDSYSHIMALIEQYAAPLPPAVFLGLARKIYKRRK

[5] = biological target: T4, Farnesyl pyrophosphate synthase (Homo sapiens) (UniProt P14324)
T4 sequence (whole entry): T3 sequence (P14324 whole entry)

Homo sapiens = species: Homo sapiens; assay: Selectivity ratio of IC50 for GGDPS (unknown origin) to IC50 for FDPS (unknown origin)
[6] = biological target: T1, Geranylgeranyl transferase type-2 (Homo sapiens); assay: Inhibition of GGtase-2 in human cells assessed as minimum effective dose required for increase in intracellular lambda chain level after 48 hrs by ELISA; type: cell-based; outline: as §1
[7] = biological target: T5, Geranylgeranyl transferase type-2 (Rattus norvegicus, UniProt Q08602+Q08603); assay: Inhibition of recombinant rat RabGGTase expressed in Escherichia coli using Rab7 as substrate and [3H]geranylgeranyl pyrophosphate after 20 mins by liquid scintillation analysis
T5 sequence (Q08603 whole entry): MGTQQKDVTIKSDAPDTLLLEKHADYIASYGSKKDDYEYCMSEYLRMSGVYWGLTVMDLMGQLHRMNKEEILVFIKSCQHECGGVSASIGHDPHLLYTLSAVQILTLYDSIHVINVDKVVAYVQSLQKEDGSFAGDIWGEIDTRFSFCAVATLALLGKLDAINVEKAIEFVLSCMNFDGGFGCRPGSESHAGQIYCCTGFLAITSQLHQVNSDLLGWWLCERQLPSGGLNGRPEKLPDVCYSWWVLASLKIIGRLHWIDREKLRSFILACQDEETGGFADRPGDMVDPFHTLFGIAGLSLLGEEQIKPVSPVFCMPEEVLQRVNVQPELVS
T5 sequence (Q08602 whole entry): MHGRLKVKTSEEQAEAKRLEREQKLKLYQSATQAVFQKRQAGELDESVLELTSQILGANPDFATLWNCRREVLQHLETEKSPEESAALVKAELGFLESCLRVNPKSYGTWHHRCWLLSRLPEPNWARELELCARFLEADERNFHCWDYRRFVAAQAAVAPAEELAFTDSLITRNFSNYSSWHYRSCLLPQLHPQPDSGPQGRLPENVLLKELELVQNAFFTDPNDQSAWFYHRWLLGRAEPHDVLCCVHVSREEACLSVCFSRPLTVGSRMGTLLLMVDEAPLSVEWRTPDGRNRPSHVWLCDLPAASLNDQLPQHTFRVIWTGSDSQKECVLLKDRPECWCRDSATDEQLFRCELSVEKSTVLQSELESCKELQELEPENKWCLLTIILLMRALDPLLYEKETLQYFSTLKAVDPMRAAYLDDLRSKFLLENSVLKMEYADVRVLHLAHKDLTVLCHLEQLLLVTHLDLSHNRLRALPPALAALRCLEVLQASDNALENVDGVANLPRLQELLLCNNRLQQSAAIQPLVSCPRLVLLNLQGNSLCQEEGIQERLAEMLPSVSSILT

[8] = biological target: T4, Farnesyl pyrophosphate synthase (Homo sapiens); remark: listed apart in the source
[9] = biological target: Protein farnesyltransferase (Rattus norvegicus, UniProt Q02293+Q04631); assay: Inhibition of recombinant rat FTase expressed in Escherichia coli using dansyl-GCVLS as substrate after 1.5 hrs by spectrofluorimetric analysis
[10] = biological target: T6, Geranylgeranyl transferase type I (Homo sapiens) (UniProt P49354+P53609); assay: Inhibition of GGtase-1 in human RPMI8226 cells assessed as disruption of Rap1a geranylgeranylation after 48 hrs immunoblot analysis; type: cell-based
[11] = biological target: T4, Farnesyl pyrophosphate synthase (Homo sapiens); assay: Inhibition of FDPS in human RPMI8226 cells assessed as unmodified Rap1a level at =< 1 mM after 48 hrs by immunoblot analysis; type: cell-based
Outline: (§2)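 RPMI-8226 cells were exposed for 48 h. The lowest effective concentration counts only when two read-outs agree. Unmodified Rap1a must be visible on immunoblot of whole-cell lysate, using an antibody that detects only unmodified protein.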

[12] = biological target: T4, Farnesyl pyrophosphate synthase (Homo sapiens); assay: Inhibition of FDPS in human RPMI8226 cells assessed as increase in intracellular lambda chain level at =< 1mM after 48 hrs by ELISA; type: cell-based
Outline: (§3)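 RPMI-8226 cells were exposed for 48 h, and intracellular lambda light chain was measured by ELISA as percent of untreated control. The lowest effective concentration also requires unmodified Rap1a to be visible on whole-cell-lysate immunoblot with an unmodified-specific antibody. The ELISA rise must be statistically significant.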

[13] = biological target: T7, Protein farnesyltransferase (Homo sapiens) (UniProt P49354+P49356); assay: Inhibition of FTase in human RPMI8226 cells assessed as disruption of H-ras farnesylation after 48 hrs by immunoblot analysis; type: cell-based
[14] = biological target: T1, Geranylgeranyl transferase type-2 (Homo sapiens); assay: Inhibition of GGtase-2 in human RPMI8226 cells assessed as decrease in Rab6 level at =< 1 mM after 48 hrs by immunoblot analysis relative to control; type: cell-based
Outline: (§4)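 After 48 h treatment, RPMI-8226 cells were extracted with Triton X-114 to give a detergent (membrane) fraction, which was immunoblotted for Rab6. Rab6 band density was normalized to calnexin and expressed relative to untreated cells. Blots are representative of three independent studies.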

[15] = biological target: T1, Geranylgeranyl transferase type-2 (Homo sapiens); assay: Inhibition of GGtase-2 in human RPMI8226 cells assessed as increase in intracellular lambda chain at =< 1 mM level after 48 hrs by ELISA; type: cell-based
Outline: (§5)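 RPMI-8226 cells were incubated 48 h with the compound or medium alone. Intracellular lambda light chain was quantified by ELISA and expressed as percent of untreated control (mean ± SD, n=3). Significance versus control was judged by t-test, p<0.05.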

[16] = biological target: T6, Geranylgeranyl transferase type I (Homo sapiens); assay: Inhibition of GGtase-1 in human RPMI8226 cells assessed as disruption of Rap1a geranylgeranylation at 0.5 uM after 48 hrs by immunoblot analysis; type: cell-based
[17] = biological target: T7, Protein farnesyltransferase (Homo sapiens); assay: Inhibition of FTase in human RPMI8226 cells assessed as disruption of H-ras farnesylation at 0.5 uM after 48 hrs by immunoblot analysis; type: cell-based
[18] = biological target: T1, Geranylgeranyl transferase type-2 (Homo sapiens); assay: Inhibition of GGtase-2 in human cells assessed as increase in intracellular lambda chain at =< 5 mM level after 48 hrs by ELISA; type: cell-based; outline: as §5
[19] = biological target: T4, Farnesyl pyrophosphate synthase (Homo sapiens); assay: Inhibition of FDPS in human RPMI8226 cells assessed as increase in intracellular lambda chain level at =< 5 mM after 48 hrs by ELISA; type: cell-based; outline: as §3
[20] = biological target: T1, Geranylgeranyl transferase type-2 (Homo sapiens); assay: Inhibition of GGtase-2 in human cells assessed as decrease in Rab6 level at =< 5 mM after 48 hrs by immunoblot analysis relative to control; type: cell-based; outline: as §4
[21] = biological target: T4, Farnesyl pyrophosphate synthase (Homo sapiens); assay: Inhibition of FDPS in human RPMI8226 cells assessed as unmodified Rap1a level at =< 5 mM after 48 hrs by immunoblot analysis; type: cell-based; outline: as §2
[22] = biological target: T6, Geranylgeranyl transferase type I (Homo sapiens); assay: Inhibition of GGtase-1 in human RPMI8226 cells assessed as disruption of Rap1a geranylgeranylation at 10 to 100 uM incubated for 48 hrs by immunoblot analysis; type: cell-based
[23] = biological target: T7, Protein farnesyltransferase (Homo sapiens); assay: Inhibition of FTase in human RPMI8226 cells assessed as disruption of H-ras farnesylation at 10 to 100 uM incubated for 48 hrs by immunoblot analysis; type: cell-based
[24] = biological target: T6, Geranylgeranyl transferase type I (Homo sapiens); assay: Inhibition of GGtase-1 in human RPMI8226 cells assessed as disruption of Rap1a geranylgeranylation at 10 to 100 uM after 48 hrs in presence lovastatin by immunoblot analysis; type: cell-based
Outline: (§6)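 Whole-cell lysates were then immunoblotted for H-Ras and unmodified Rap1a, using an antibody specific to the unprenylated protein. β-tubulin was the loading control.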

[25] = biological target: T7, Protein farnesyltransferase (Homo sapiens); assay: Inhibition of FTase in human RPMI8226 cells assessed as disruption of H-ras farnesylation at 10 to 100 uM after 48 hrs in presence of lovastatin by immunoblot analysis; type: cell-based; outline: as §6
[26] = biological target: T1, Geranylgeranyl transferase type-2 (Homo sapiens); assay: Inhibition of GGtase-2 in human RPMI8226 cells assessed as accumulation of intracellular lambda light chain level at 10 to 100 uM after 48 hrs by immunoblot analysis; type: cell-based

| SMILES | IC50 [1] | LED [2] | IC50 [3] | IC50 [4] | IC50 [7] | IC50 [9] | also measured |
| --- | --- | --- | --- | --- | --- | --- | --- |
| O=P(O)(O)C(Cn1cnc2cc(F)c(F)cc21)P(=O)(O)O | 122 µM | 0.5 mM | 87 µM | 0.15 µM | 738 µM | 340 µM | LED [5]: 0.5 mM; Ratio IC50 (Homo sapiens): 580; LED [6]: 0.5 mM; LED [8]: 0.5 mM |
| CC(Cn1cnc2ccccc21)(P(=O)(O)O)P(=O)(O)O | > 1000 µM | – | > 100 µM | 1 µM | > 1000 µM | > 1000 µM | inhibition [10]: inactive; inhibition [11]: inactive; inhibition [12]: inactive; inhibition [13]: inactive; inhibition [14]: inactive; inhibition [15]: inactive |
| CC[C@H](C)C(=O)O[C@H]1C[C@@H](C)C=C2C=C[C@H](C)[C@H](CC[C@@H]3C[C@@H](O)CC(=O)O3)[C@H]21 | – | – | – | – | – | – | inhibition [16]: Active; inhibition [17]: Active |
| Cc1cc2ncn(CC(C(=O)O)P(=O)(O)O)c2cc1C (stereo unspecified) | > 1000 µM | – | > 100 µM | > 100 µM | > 1000 µM | > 1000 µM | inhibition [18]: inactive; inhibition [19]: inactive; inhibition [20]: inactive; inhibition [21]: inactive |
| O=C(O)C(Cn1cnc2cc(F)c(F)cc21)P(=O)(O)O (stereo unspecified) | 145 µM | – | > 100 µM | > 100 µM | > 1000 µM | 450 µM | inhibition [18]: inactive; inhibition [19]: inactive; inhibition [20]: inactive; inhibition [21]: inactive |
| O=P(O)(O)C(Cn1cnc2ccccc21)P(=O)(O)O | > 1000 µM | 0.025 mM | 20.5 µM | 0.024 µM | > 1000 µM | 830 µM | inhibition [22]: Active; inhibition [23]: Active; inhibition [24]: Active; inhibition [25]: Active; inhibition [26]: Active |
| CC(Cn1cnc2ccccc21)(C(=O)O)P(=O)(O)O (stereo unspecified) | > 1000 µM | 5 mM | > 100 µM | > 100 µM | 810 µM | > 1000 µM | LED [5]: 5 mM; LED [6]: 5 mM; LED [8]: 5 mM |

Reference: ChEMBL document CHEMBL4312018, “Novel benzimidazole phosphonates as potential inhibitors of protein prenylation” (Bioorg Med Chem Lett, 2019)
